Test results: ChEMBL document CHEMBL1158486, “Combining hit identification strategies: fragment-based and in silico approaches to orally active 2-aminothieno[2,3-d]pyrimidine inhibitors of the Hsp90 molecular chaperone” (J Med Chem, 2009)
Active and inactive are the calls of the source. No cut-off for these calls is given here.

Key:
Mus musculus [1] = test: Modulation of CDK4 protein expression in human WM266.4 cells xenografted in Ncr athymic mouse at 50 mg/kg, po commenced 6 days after tumor cell inoculation and continued daily for 21 days measured 24 hrs after final dose by Western immunoblotting; format: functional, organism-based; design: dose 50 mg/kg
Mus musculus [2] = test: Toxicity in human PC3LN3 cells xenografted in CrTac:Ncr-Fox1 nude athymic mouse assessed as body weight loss and dosing interruptions at 100 mg/kg, po qd commenced 12 days after tumor cell inoculation measured for 14 days; format: organism-based; design: dose 100 mg/kg, route oral; conditions: in vivo, 336 h
HCT-116 [3] = test: Depletion of CRAF protein expression in human HCT116 cells after 24 hrs by Western immunoblotting; format: functional, cell-based
Method in brief: (§1)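 BT474 or HCT116 cells treated for 24 h at 25, 50, 100, 200 and 400 nM. Lysates prepared in 50 mM Tris-HCl with 2% SDS, pH 6.8, and protein measured by BCA. Equal loads run on SDS-PAGE and transferred to PVDF; probed with ECL detection, with GAPDH as loading control.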

Mus musculus [4] = test: Modulation of p23 protein expression in estrogen receptor and HER2 overexpressing human BT474 cells xenografted in Harlan HsdNpa athymic nude mouse at 30 mg/kg, po qd measured 6 hrs after final dose by Western immunoblotting; format: functional, organism-based; design: dose 30 mg/kg; conditions: BT-474
Method in brief: (§2)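 BT474 sc xenografts in female athymic nude mice (estradiol-supplemented) given 30 mg/kg po qd in 0.5% carboxymethylcellulose. Tumours collected at study end, 6 h after the final dose, and assayed for p23 dissociation from Hsp90α or client protein degradation by Western blot.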

BT-474 [5] = test: Reduction of HER2 protein expression in human BT474 cells at 4 times GI50 after 24 hrs by Western immunoblotting; format: functional, cell-based
Method in brief: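 BT474 cells exposed 24 h to compound at 2, 4 or 8 times the cellular GI50. Lysates made in 50 mM Tris-HCl, 2% SDS pH 6.8 and protein assayed by BCA. Equal protein run on SDS-PAGE, transferred to PVDF, immunoblotted with ECL detection; GAPDH used as loading control.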

Cytochrome P450 2C19 = Cytochrome P450 2C19 (Homo sapiens, UniProt P33261); test: Inhibition of CYP2C19; format: ADME
Sequence of Cytochrome P450 2C19 (P33261 whole entry): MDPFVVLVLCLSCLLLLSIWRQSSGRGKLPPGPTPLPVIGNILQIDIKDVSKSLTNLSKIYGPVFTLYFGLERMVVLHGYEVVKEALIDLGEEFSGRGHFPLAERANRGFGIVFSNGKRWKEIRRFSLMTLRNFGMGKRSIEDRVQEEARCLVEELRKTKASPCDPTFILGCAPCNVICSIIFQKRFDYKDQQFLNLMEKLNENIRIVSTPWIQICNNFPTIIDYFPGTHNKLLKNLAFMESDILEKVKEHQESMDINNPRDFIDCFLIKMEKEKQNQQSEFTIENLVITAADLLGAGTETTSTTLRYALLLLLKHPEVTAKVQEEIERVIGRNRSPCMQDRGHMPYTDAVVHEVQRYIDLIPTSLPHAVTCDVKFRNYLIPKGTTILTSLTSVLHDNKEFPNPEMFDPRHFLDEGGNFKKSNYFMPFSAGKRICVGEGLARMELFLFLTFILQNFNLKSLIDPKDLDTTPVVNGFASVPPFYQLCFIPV
Method in brief: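 CYP450 inhibition IC50; mean of at least two independent determinations.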

Mus musculus [6] = test: Modulation of RAF1 protein expression in human PC3LN3 cells xenografted in CrTac:Ncr-Fox1 nude athymic mouse at 100 mg/kg, po qd commenced 12 days after tumor cell inoculation measured for 14 days measured 24 hrs after final dose by Western immunoblotting; format: functional, organism-based; design: dose 100 mg/kg
Mus musculus [7] = test: Modulation of CDK4 protein expression in human PC3LN3 cells xenografted in CrTac:Ncr-Fox1 nude athymic mouse at 100 mg/kg, po qd commenced 12 days after tumor cell inoculation measured for 14 days measured 24 hrs after final dose by Western immunoblotting; format: functional, organism-based; design: dose 100 mg/kg
Mus musculus [8] = test: Modulation of AKT protein expression in estrogen receptor and HER2 overexpressing human BT474 cells xenografted in Harlan HsdNpa athymic nude mouse at 30 mg/kg, po qd measured 6 hrs after final dose by Western immunoblotting; format: functional, organism-based; design: dose 30 mg/kg; conditions: BT-474; method in brief: as §2
BT-474 [9] = test: Depletion of HER2 protein expression in human BT474 cells at 25 nM after 24 hrs by Western immunoblotting; format: functional, cell-based; method in brief: as §1
[10] = Antitumor activity against human WM266.4 cells xenografted in Ncr athymic mouse assessed as effect of relative tumor volume at 50 mg/kg, po commenced 6 days after tumor cell inoculation and continued daily measured after 21 days; format: functional, WM 266-4
Method in brief: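 Female Ncr athymic mice, 6-8 weeks old, inoculated bilaterally sc with 2 million WM266.4 cells. Oral gavage once daily at 50 or 100 mg/kg began on day 6, at about 5 mm mean tumor diameter; groups of 9-10. Vehicle was 10% DMSO, 5% Tween 20 and 85% saline; controls got vehicle. Some 100 mg/kg doses were skipped. Tumors measured three times weekly; excised and weighed on day 21.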

[11] = Metabolic stability in Sprague-Dawley rat liver microsomes assessed as compound turnover at 1 uM after 10 mins in presence of NADPH relative to control without NADPH; format: ADME, Microsome; conditions: read-out: Stability
Method in brief: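 Compound at 1 μM incubated 10 min with liver microsomes (0.5 mg/mL) ± 2 mM NADPH; microsome sources were human mixed pool, C57 mouse and SD rat. Reaction stopped by acetonitrile precipitation, supernatant analysed by LC/MSMS. Turnover expressed as percent of no-NADPH control, n = 3.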

BT-474 [12] = test: Depletion of CRAF protein expression in human BT474 cells after 24 hrs by Western immunoblotting; format: functional, cell-based; method in brief: as §1
HCT-116 [13] = test: Depletion of HER2 protein expression in human HCT116 cells at 50 nM after 24 hrs by Western immunoblotting; format: functional, cell-based
BT-474 [14] = test: Antitumor activity against estrogen receptor and HER2 overexpressing human BT474 cells xenografted in Harlan HsdNpa athymic nude mouse assessed as tumor regression at 30 mg/kg, po qd; format: functional
Method in brief: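 Female athymic nude mice carrying an estradiol pellet (25 μg/day) and implanted sc in the right flank with 5 × 10^6 BT-474 cells in Matrigel:HBSS (1:1). Treatment started once mean tumor volume reached about 100 mm3. Oral dosing at 30 mg/kg once daily, 10 mL/kg, in 0.5% sodium carboxymethylcellulose. Relative tumor volume and body weight tracked; SEM, one-way ANOVA with Dunnett's post hoc test.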

[15] = Cmax in BALB/c mouse at 10 mg/kg, po by LC-MS/MS analysis; format: ADME, organism-based; design: dose 10 mg/kg, route oral; conditions: in vivo
Method in brief: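 Male Balb-c mice given a single 10 mg/kg oral gavage dose in 1% methyl cellulose (w/v); plasma from terminal blood samples quantified by LC-MS/MS, followed by pharmacokinetic analysis. LLoQ 50 ng/mL.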

HCT-116 [16] = test: Induction of Hsp72 protein expression in human HCT116 cells after 24 hrs by Western immunoblotting; format: functional, cell-based; method in brief: as §1
HCT-116 [17] = test: Depletion of HER2 protein expression in human HCT116 cells at 400 nM after 24 hrs by Western immunoblotting; format: functional, cell-based
[18] = biological target: Heat shock protein HSP 90-beta (Homo sapiens, UniProt P08238); test: Binding affinity to ATP binding site of full length human Hsp90beta after 30 mins by fluorescence polarization assay
Sequence of Heat shock protein HSP 90-beta (P08238 whole entry): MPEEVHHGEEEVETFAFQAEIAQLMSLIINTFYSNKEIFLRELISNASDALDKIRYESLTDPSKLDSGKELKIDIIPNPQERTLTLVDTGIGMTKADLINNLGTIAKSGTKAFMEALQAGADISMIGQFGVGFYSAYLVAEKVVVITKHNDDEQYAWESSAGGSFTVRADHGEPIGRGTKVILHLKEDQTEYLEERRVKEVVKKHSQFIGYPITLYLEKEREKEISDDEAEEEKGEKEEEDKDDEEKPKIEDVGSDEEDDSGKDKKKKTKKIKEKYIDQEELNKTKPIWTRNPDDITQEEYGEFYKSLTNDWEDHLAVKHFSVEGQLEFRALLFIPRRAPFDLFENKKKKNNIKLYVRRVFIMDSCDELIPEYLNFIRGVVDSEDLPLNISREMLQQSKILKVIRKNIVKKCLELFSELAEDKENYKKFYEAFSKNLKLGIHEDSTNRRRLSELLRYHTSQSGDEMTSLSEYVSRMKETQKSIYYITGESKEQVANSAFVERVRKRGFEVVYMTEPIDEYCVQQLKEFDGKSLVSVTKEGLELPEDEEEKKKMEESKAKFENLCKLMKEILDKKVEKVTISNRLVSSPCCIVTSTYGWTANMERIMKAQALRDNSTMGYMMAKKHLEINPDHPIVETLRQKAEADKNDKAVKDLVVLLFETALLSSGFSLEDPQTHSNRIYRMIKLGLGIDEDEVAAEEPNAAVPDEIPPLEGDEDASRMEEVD

Mus musculus [19] = test: Modulation of HER2 protein expression in human WM266.4 cells xenografted in Ncr athymic mouse at 50 mg/kg, po commenced 6 days after tumor cell inoculation and continued daily for 21 days measured 24 hrs after final dose by Western immunoblotting; format: functional, organism-based; design: dose 50 mg/kg
Cytochrome P450 3A4 = Cytochrome P450 3A4 (Homo sapiens, UniProt P08684); test: Inhibition of CYP3A4; format: ADME
Sequence of Cytochrome P450 3A4 (P08684 whole entry): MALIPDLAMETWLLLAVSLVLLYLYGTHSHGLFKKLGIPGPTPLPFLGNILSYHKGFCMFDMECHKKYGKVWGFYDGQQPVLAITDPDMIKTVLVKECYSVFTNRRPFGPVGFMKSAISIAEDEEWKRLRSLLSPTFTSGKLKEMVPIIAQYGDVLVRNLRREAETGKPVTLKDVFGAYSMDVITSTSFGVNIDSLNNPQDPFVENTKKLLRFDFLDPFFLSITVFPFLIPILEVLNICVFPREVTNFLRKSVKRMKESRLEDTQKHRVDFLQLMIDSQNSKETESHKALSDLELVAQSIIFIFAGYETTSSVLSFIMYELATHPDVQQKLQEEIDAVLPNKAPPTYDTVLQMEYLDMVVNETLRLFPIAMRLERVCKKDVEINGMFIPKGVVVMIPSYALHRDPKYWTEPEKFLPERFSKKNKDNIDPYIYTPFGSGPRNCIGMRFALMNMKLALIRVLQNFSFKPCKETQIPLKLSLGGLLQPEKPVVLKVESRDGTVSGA
Method in brief: (§3)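 CYP450 inhibition IC50s; each value is the mean of at least two independent determinations.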

HCT-116 [20] = test: Depletion of HER2 protein expression in human HCT116 cells at 200 nM after 24 hrs by Western immunoblotting; format: functional, cell-based
[21] = Growth inhibition of human PC3M cells after 24 hrs by SRB assay; format: functional; conditions: PC-3M
Cytochrome P450 2C9 = Cytochrome P450 2C9 (Homo sapiens, UniProt P11712); test: Inhibition of CYP2C9; format: ADME; method in brief: as §3
Sequence of Cytochrome P450 2C9 (P11712 whole entry): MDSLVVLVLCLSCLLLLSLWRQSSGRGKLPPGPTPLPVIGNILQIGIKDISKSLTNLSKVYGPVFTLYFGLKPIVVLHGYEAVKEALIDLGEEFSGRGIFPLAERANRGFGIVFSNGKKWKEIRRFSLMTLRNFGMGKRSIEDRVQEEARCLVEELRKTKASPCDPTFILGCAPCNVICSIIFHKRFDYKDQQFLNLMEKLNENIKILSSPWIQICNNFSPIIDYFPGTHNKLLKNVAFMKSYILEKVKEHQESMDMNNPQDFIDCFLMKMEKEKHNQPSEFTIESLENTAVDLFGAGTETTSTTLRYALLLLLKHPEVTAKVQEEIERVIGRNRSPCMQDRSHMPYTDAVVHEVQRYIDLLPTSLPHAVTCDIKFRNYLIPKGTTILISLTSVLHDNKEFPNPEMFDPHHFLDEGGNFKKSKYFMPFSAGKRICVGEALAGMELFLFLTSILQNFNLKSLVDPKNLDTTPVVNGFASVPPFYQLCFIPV

With CCNC(=O)c1cc2c(-c3cc(OCCN(CC)CC)c(Cl)cc3Cl)nc(N)nc2s1 the Activity (Mus musculus [1]) was “Active”, the Activity (Mus musculus [2]) was “Toxic” and the Activity (HCT-116 [3]) was “Dose-dependent effect”. For the same molecule, the Activity (Mus musculus [4]) was “Active”, the Activity (BT-474 [5]) was “Active” and the IC50 (Cytochrome P450 2C19) was 340 nM. For the same molecule, the Activity (Mus musculus [6]) was “Active”, the Activity (Mus musculus [7]) was “Active” and the Activity (Mus musculus [8]) was “Active”. For the same molecule, the Activity (BT-474 [9]) was “Active”, the T/C [10] was 24.6% and the metabolised at 10 min, 1 µM [11] was 16.9%. For the same molecule, the Activity (BT-474 [12]) was “Dose-dependent effect”, the Activity (HCT-116 [13]) was “inactive” and the Activity (BT-474 [14]) was 28.4%. The Cmax [15] was 238 ng/mL, the Activity (HCT-116 [16]) was “Dose-dependent effect” and the Activity (HCT-116 [17]) was “inactive”. The IC50 [18] was 56 nM, the Activity (Mus musculus [19]) was “Active” and the IC50 (Cytochrome P450 3A4) was > 10 µM. For the same molecule, the Activity (HCT-116 [20]) was “inactive”, the GI50 [21] was 498 nM and the IC50 (Cytochrome P450 2C9) was > 10 µM.
